Laboratory results published in paper PMC6675461 (Bioorganic & medicinal chemistry, 2009).
Counter-ions that a name gives are not always drawn. Like-named read-outs stand apart in the source and are kept apart here.

Key:
[1] = system: three melanoma cell lines (B16-F1, A375, WM-164); assay: SRB assay, average over melanoma cell lines and selectivity vs fibroblast; assay type: cell-based, human, mouse; settings: Fibroblast
[2] = system: four prostate cancer cell lines (DU 145, PC-3, LNCaP, PPC-1); assay: SRB assay, average over prostate cancer cell lines and selectivity vs RH7777; assay type: cell-based, human; settings: for IC50: Homo sapiens, RH7777, read-out: Aver. (average IC50 of four prostate cells IC50s)
Outline: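 The control line was LPL receptor-negative RH7777 in DMEM/10% FBS. The prostate IC50s were averaged. Selectivity = IC50 in RH7777 divided by the average tumor-cell IC50.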

[3] = read-out: Aver. (average IC50 of three melanoma cells IC50s)
[4] = read-out: IC50 range over melanoma cell lines

Compound | IC50 [1, 3] [µM] | IC50 [1, 4] [µM] | also measured
CC(=O)Nc1ccc(C2N[C@H](C(=O)Nc3ccc(-c4ccccc4)cc3)CS2)cc1 (mixture of isomers) [Compound 3if, (2RS,4R)-2-(4-Acetylamino-phenyl)-thiazolidine-4-carboxylic acid biphenyl-4-ylamide] | 5.3 | – | –
CCCCCCCCCCCCCCCCNC[C@@H]1CSC(c2ccccc2)N1 (mixture of isomers) [Compound 8a, (2RS,4R)-Hexadecyl-(2-phenyl-thiazolidin-4-ylmethyl)-amine hydrochloride] | 7.5 | – | –
CCCCCCCCCCCCCCCCNC(=O)CNCc1ccc(NC(C)=O)cc1 [Compound 16d, 2-(4-Acetylamino-benzylamino)-N-hexadecyl-acetamide] | – | 10.2 to 11.9 | –
CCCCCCCCCCCCCCCCNC(=O)[C@@H]1CSC(c2ccc(N)cc2)N1 (mixture of isomers) [Compound 13b, (2RS,4R)-2-(4-Amino-phenyl)-thiazolidine-4-carboxylic acid hexadecylamide] | – | – | IC50 [2]: 1.8 µM
CCCCCCCCCCCCCCCCOC(=O)[C@@H]1CSC(c2ccc(NC(C)=O)cc2)N1 (mixture of isomers) [Compound 5, (2RS,4R)-2-(4-Acetylamino-phenyl)-thiazolidine-4-carboxylic acid hexadecyl ester] | 29.5 | – | –
CCCCCCCCC#CCCCCCCCCCNC(=O)[C@@H]1CSC(c2ccc(NC(C)=O)cc2)N1 (mixture of isomers) [Compound 3ii, (2RS,4R)-2-(4-Acetylamino-phenyl)-thiazolidine-4-carboxylic acid nonadec-10-ynylamide] | – | – | IC50 [2]: 1.7 µM
CC(=O)Nc1ccc(C2N[C@H](C(=O)NC3C4CC5CC(C4)CC3C5)CS2)cc1 (mixture of isomers) [Compound 3ic, (2RS,4R)-2-(4-Acetylamino-phenyl)-thiazolidine-4-carboxylic acid adamantan-2-ylamide] | 79.5 | – | –
CCCCCCCCCCCCCCCCNC(=O)[C@@H]1CSC(c2ccc(NS(C)(=O)=O)cc2)N1 (mixture of isomers) [Compound 15a, (2RS,4R)-2-(4-Methanesulfonylaminophenyl)-thiazolidine-4-carboxylic acid hexadecylamide] | 60.9 | 5.7 to 114 | –
CCCCCCCCCCCCCCCCNC(=O)[C@@H](N)CSCc1ccccc1 [Compound 16c, (2R)-2-Amino-3-benzylsulfanyl-N-hexadecyl-propionamide] | – | 12.8 to 15.1 | –
CCCCCCCCCCCCCCCCNC(=O)[C@@H]1CSC(c2ccccc2)N1 (mixture of isomers) [Compound 3ja, (2RS,4R)-2-Phenyl-thiazolidine-4-carboxylic acid hexadecylamide] | – | 0.7 to 2.1 | –
CCCCCCCCCCCCCCCCNC(=O)[C@@H]1CSC(c2ccc(N(C)C)cc2)N1 (mixture of isomers) [Compound 3fa, (2RS,4R)-2-(4-Dimethylamino-phenyl)-thiazolidine-4-carboxylic acid hexadecylamide] | – | – | IC50 [2]: 2.8 µM
CC(=O)Nc1ccc(C2N[C@H](C(=O)NC34CC5CC(CC(C5)C3)C4)CS2)cc1 (mixture of isomers) [Compound 3ib, (2RS,4R)-2-(4-Acetylamino-phenyl)-thiazolidine-4-carboxylic acid adamantan-1-ylamide] | 120 | – | –
CCCCCCCCCCCCCCCCCCNC(=O)[C@@H]1CSC(c2cc(OC)c(OC)c(OC)c2)N1 (mixture of isomers) [Compound 3aa, (2RS,4R)-2-(3,4,5-Trimethoxy-phenyl)-thiazolidine-4-carboxylic acid octadecylamide] | – | – | fold more potent than 1a against prostate cancer cells ([2]; from average IC50): 2.4 fold
CCCCCCCCC/C=C/CCCCCCCNC(=O)[C@@H]1CSC(c2ccc(OC)c(OC)c2)N1 (mixture of isomers) [Compound 3bc, (2RS,4R)-2-(3,4-Dimethoxy-phenyl)-thiazolidine-4-carboxylic acid (E)-octadec-8-enylamide] | – | – | IC50 [2]: 1.2 µM
CCCCCCCCCCCCCCCCNC(=O)[C@@H](N)CSC [Compound 16a, (2R)-2-Amino-N-hexadecyl-3-methylsulfanyl-propion-amide] | – | 12.9 to 14.4 | –
